What was measured:
RAW264.7 [1] = assay: Antiinflammatory activity in mouse RAW264.7 cells assessed as inhibition of LPS-induced NO production at 50 uM by Griess assay; type: functional
Method in brief: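 RAW 264.7 cells grown in DMEM with 10% FBS, penicillin/streptomycin, 37 °C, 5% CO2. Seeded 5 × 10^4 cells/well for 24 h, then given sample (final 50 μM, 1% DMSO) plus 2 μg/mL LPS for 24 h. Supernatant mixed with Griess reagents I and II, absorbance read at 540 nm. % inhibition computed against LPS-only (model) and no-LPS (blank) wells.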

[2] = Cytotoxicity against mouse RAW264.7 cells assessed as reduction in cell viability after 24 hrs by MTT assay; type: cell-based
Method in brief: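 MTT viability test in RAW 264.7 cells plated at 5 × 10^3 per well for 24 h. Cells were treated with sample at final 50 μM in 1% DMSO for 24 h. 1% DMSO served as vehicle control and cell-free medium as blank. MTT was added for 4 h, formazan dissolved in DMSO, and absorbance read at 490 nm.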

[3] = Cytotoxicity against mouse RAW264.7 cells assessed as cell survival at 50 uM after 24 hrs by MTT assay; type: cell-based; conditions: read-out: Survival
Method in brief: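 RAW 264.7 mouse macrophages in DMEM with 10% FBS, penicillin and streptomycin, at 37 °C under 5% CO2. Seeded at 5 × 10^3 cells/well for 24 h, then exposed 24 h to samples at 50 μM final (1% DMSO; vehicle and cell-free blanks). MTT added, 4 h, medium replaced with DMSO, absorbance read at 490 nm.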

RAW264.7 [4] = assay: Antiinflammatory activity in mouse RAW264.7 cells assessed as inhibition of LPS-induced NO production by Griess assay; type: functional, cell-based
Method in brief: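 RAW 264.7 cells in DMEM/10% FBS seeded at 5 × 10^4 per well for 24 h. Samples added in DMSO (1% final) together with 2 μg/mL LPS and incubated 24 h. Nitrite read at 540 nm by Griess reagent.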

RAW264.7 [5] = assay: Inhibition of NF-kappaB (unknown origin) expressed in mouse RAW264.7 cells at 50 uM pretreated for 1 hr followed by stimulation with LPS measured after 6 hrs by luciferase reporter gene assay; type: cell-based
Method in brief: (§1)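 RAW 264.7 cells stably carrying a pNF-κB-Luc reporter, kept in DMEM/10% FBS with geneticin 500 μg/mL, 37 °C. Pretreated 1 h with sample (0.78–200 μM) and then stimulated with E. coli 055:B5 LPS for 6 h. […] Triplicates, mean ± SD; IC50 by sigmoidal nonlinear regression.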

[6] = Inhibition of NF-kappaB (unknown origin) expressed in mouse RAW264.7 cells pretreated for 1 hr followed by stimulation with LPS measured after 6 hrs by luciferase reporter gene assay; type: cell-based; method in brief: as §1

Row | SMILES | inhibition at 50 µM (RAW264.7 [1]) | CC50 at 24 h [2] | viability at 24 h, 50 µM [3] | IC50 (RAW264.7 [4]) | inhibition (RAW264.7 [5]) | IC50 [6]
1 | CC(=O)O[C@H]1[C@H](O)C=C2C=C3OC(=O)C(C)=C3C[C@]2(C)[C@H]1C | 36% | > 50 µM | > 90% | – | – | –
2 | C=C(C)[C@@H]1C[C@@]2(C)C(=CC1=O)C[C@H](OC(C)=O)C[C@@H]2C | 29% | > 50 µM | > 90% | – | – | –
3 | C=C(C)[C@@H]1C[C@@]2(C)C(=CC1=O)C[C@H](O)C[C@@H]2C | 16% | > 50 µM | > 90% | – | – | –
4 | C/C=C/CCC(=O)O[C@H]1C=CC2=CC(=O)[C@H](/C(C=O)=C\OC)C[C@]2(C)[C@H]1C | 66% | > 50 µM | > 90% | 25 µM | 38% | –
5 | CC1=C2C[C@@]3(C)C(=C[C@H](O)[C@@H](O)[C@@H]3C)C=C2OC1=O | 21% | > 50 µM | > 90% | – | – | –
6 | S=C(S)N1CCCC1 [PYRROLIDINE DITHIOCARBAMATE] | – | – | – | – | – | 37 µM
7 | C=C(C(=O)O)[C@@H]1C[C@@]2(C)C(=CC1=O)C=C[C@H](OC(=O)CC/C=C/C)[C@@H]2C | 97% | > 50 µM | > 90% | 8 µM | 40% | 78 µM
8 | C=C(C)[C@@H]1C[C@@]2(C)C(=CC1=O)[C@H](O)[C@H](O)C[C@@H]2C | 22% | > 50 µM | > 90% | – | – | –
9 | C=C(C)[C@@H]1C[C@@]2(C)C(=C[C@H](O)C[C@@H]2C)C[C@H]1OC(C)=O | 30% | > 50 µM | > 90% | – | – | –
10 | CC1=C2C[C@@]3(C)C(=C[C@@H](O)[C@H](O)[C@@H]3C)C=C2OC1=O | 11% | > 50 µM | > 90% | – | – | –
11 | CC1=C2C[C@]3(C)[C@@H](C)C=C[C@H](O)[C@]3(O)C=C2OC1=O | 12% | > 50 µM | > 90% | – | – | –
12 | CC(=O)O[C@H]1C(=O)C=C2C=C3OC(=O)C(C)=C3C[C@]2(C)[C@H]1C | 68% | > 50 µM | > 90% | 22 µM | – | –
13 | C=C(CO)[C@@H]1C[C@@]2(C)C(=CC(=O)C[C@@H]2C)C[C@H]1O | 7% | > 50 µM | > 90% | – | – | –
14 | C=C(C)[C@@H]1C[C@@]2(C)C(=CC(=O)C[C@@H]2C)C[C@H]1O | 4% | > 50 µM | > 90% | – | – | –
15 | CC1=C2C[C@@]3(C)C(=CC(=O)C(O)=C3C)C=C2OC1=O | 16% | > 50 µM | > 90% | – | – | –
16 | C/C=C/CCC(=O)O[C@H]1C=CC2=C[C@]3(O)OC(=O)C(C)=C3C[C@]2(C)[C@H]1C | 92% | > 50 µM | > 90% | 15 µM | 42% | 72 µM
17 | C=C(CO)[C@@H]1C[C@@]2(C)C(=C[C@H](O)C[C@@H]2C)C[C@H]1O | 15% | > 50 µM | > 90% | – | – | –
18 | C=C(C(=O)O)[C@@H]1C[C@@]2(C)C(=CC1=O)C=C[C@H](O)[C@@H]2C | 11% | > 50 µM | > 90% | – | – | –
19 | C/C=C/CCC(=O)O[C@H]1C=CC2=C[C@]3(O)OC(=O)C(CO)=C3C[C@]2(C)[C@H]1C | 63% | > 50 µM | > 90% | 26 µM | 20% | –
20 | C/C=C/CCC(=O)O[C@H]1C=CC2=CC(=O)/C(=C(\C)C(=O)O)C[C@]2(C)[C@H]1C | 46% | > 50 µM | > 90% | 45 µM | – | –
21 | CC1=C2C[C@]3(C)[C@@H](C)C=C[C@H](O)[C@@]3(O)C=C2OC1=O | 7% | > 50 µM | > 90% | – | – | –
22 | C=C(C)[C@@H]1C[C@@]2(C)C(=C[C@H](O)C[C@@H]2C)C[C@H]1O | 24% | > 50 µM | > 90% | – | – | –
23 | O=c1c(O)c(-c2ccc(O)c(O)c2)oc2cc(O)cc(O)c12 [QUERCETIN] | – | > 50 µM | – | 15 µM | – | –
24 | CC1=C2C[C@@]3(C)C(=C[C@@H](O)[C@@H](O)[C@@H]3C)C=C2OC1=O | 23% | > 50 µM | > 90% | – | – | –
